Source: ChEMBL document CHEMBL4152324 (Eur J Med Chem, 2018)
The source made the active and inactive calls. The rule behind the calls is not given here.

What was measured:
[1] = molecular target: T1, NAD-dependent protein deacetylase sirtuin-2 (Homo sapiens, UniProt Q8IXJ6); experiment: Inhibition of recombinant His-tagged SIRT2 (56 to 356 residues) (unknown origin) expressed in Escherichia coli Transetta(DE3) using AcIQF as substrate preincubated for 30 mins followed by substrate and NAD+ addition measured after 2 hrs by fluorescence assay
T1 sequence (Q8IXJ6 whole entry): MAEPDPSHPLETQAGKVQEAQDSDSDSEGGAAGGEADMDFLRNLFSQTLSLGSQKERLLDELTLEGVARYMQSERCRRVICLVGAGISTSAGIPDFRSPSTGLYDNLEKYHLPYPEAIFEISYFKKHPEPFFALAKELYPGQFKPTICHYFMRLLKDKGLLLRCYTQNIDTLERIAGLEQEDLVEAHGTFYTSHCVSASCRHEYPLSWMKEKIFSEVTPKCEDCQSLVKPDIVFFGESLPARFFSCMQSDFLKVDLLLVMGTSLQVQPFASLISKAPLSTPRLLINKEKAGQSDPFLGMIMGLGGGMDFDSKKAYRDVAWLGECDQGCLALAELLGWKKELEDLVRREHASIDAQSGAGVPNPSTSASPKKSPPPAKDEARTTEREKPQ

[2] = molecular target: T2, NAD-dependent protein deacetylase sirtuin-2 (Homo sapiens) (UniProt Q8IXJ6); experiment: Inhibition of SIRT2 in human NCI-H441 cells assessed as increase in acetylated alpha-tubulin level after 72 hrs by Western blot analysis; assay type: cell-based
T2 sequence (whole entry): T1 sequence (Q8IXJ6 whole entry)
Method in brief: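 H441 cells (ATCC, passaged <6 months after resuscitation) exposed to compound for 72 h. Whole-cell lysates separated by SDS-PAGE, transferred to PVDF and probed with anti-Ac-α-tubulin and anti-α-tubulin (1:1,000), then HRP secondaries (1:5,000) with ECL detection. Ac-α-tubulin normalized to α-tubulin, expressed relative to untreated control set to 1.0.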

NCI-H441 [3] = experiment: Antiproliferative activity against human NCI-H441 cells after 72 hrs by MTT assay; assay type: functional, cell-based; details: NCI-H441, 72 h
Method in brief: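 Cells in 96-well plates given DMSO vehicle or a range of compound concentrations for 72 h. MTT reagent (5 mg/mL stock) added, then 4 h at 37 °C. Formazan dissolved overnight in 20% acidified SDS (w/v), absorbance read at 570 nm. IC50 taken from the viability profile.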

NCI-H441 [4] = experiment: Anticlonogenic activity against human NCI-H441 cells at 3 to 30 uM after 2 weeks by crystal violet staining based assay; assay type: functional, cell-based
Method in brief: (§1)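 Cells seeded at 5,000 per well in six-well plates and exposed to DMSO vehicle or compound for 2 weeks, with agents replaced every 3 days. Cells then fixed with methanol and stained with 0.05% crystal violet (w/v).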

NCI-H441 [5] = experiment: Antiproliferative activity against human NCI-H441 cells assessed as reduction in EdU incorporation at 30 uM after 48 hrs by DAPI staining based fluorescence microscopic method; assay type: functional, cell-based
Method in brief: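 Cells in 96-well plates treated with DMSO vehicle or compound (30 μM) for 48 h. Proliferation measured by EdU incorporation kit per manufacturer. EdU and DAPI nuclear fluorescence imaged on a high-content reader.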

NCI-H441 [6] = experiment: Induction of apoptosis in human NCI-H441 cells assessed as live cells at 30 uM after 48 hrs by Annexin V-FITC/propidium iodide staining based flow cytometry (reference value: 88.5%); assay type: functional
NCI-H441 [7] = experiment: Induction of apoptosis in human NCI-H441 cells assessed as early apoptotic cells at 30 uM after 48 hrs by Annexin V-FITC/propidium iodide staining based flow cytometry (reference value: 2.47%); assay type: functional
NCI-H441 [8] = experiment: Induction of apoptosis in human NCI-H441 cells assessed as late apoptotic cells at 30 uM after 48 hrs by Annexin V-FITC/propidium iodide staining based flow cytometry (reference value: 7.25%); assay type: functional
NCI-H441 [9] = experiment: Induction of apoptosis in human NCI-H441 cells assessed as necrotic cells at 30 uM after 48 hrs by Annexin V-FITC/propidium iodide staining based flow cytometry (reference value: 1.79%); assay type: functional
NCI-H441 [10] = experiment: Antimigratory activity against human NCI-H441 cells assessed as reduction in wound closure at 10 to 30 uM after 24 hrs by light microscopic method; assay type: functional, cell-based
Method in brief: (§2)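 Confluent monolayers in 12-well plates were scratched with a sterile pipette tip, then treated with DMSO vehicle or compound for 24 h. Wounds photographed by digital camera on a light microscope.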

NCI-H441 [11] = experiment: Anti-invasive activity against human NCI-H441 cells after 48 hrs by crystal violet staining based transwell assay; assay type: functional, cell-based
Method in brief: (§3)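 H441 cells in serum-free RPMI1640 seeded at 5 × 10⁴/100 μL into Matrigel-precoated insert upper chambers, with DMSO vehicle or compound in serum-free medium above. Lower chambers held RPMI1640 complete medium. After 48 h, invaded cells fixed with methanol and stained with 0.05% crystal violet (w/v).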

NCI-H441 [12] = experiment: Anticlonogenic activity against human NCI-H441 cells at 10 to 30 uM after 2 weeks by crystal violet staining based assay; assay type: functional, cell-based; method in brief: as §1
NCI-H441 [13] = experiment: Antimigratory activity against human NCI-H441 cells assessed as reduction in wound closure at 30 uM after 24 hrs by light microscopic method; assay type: functional, cell-based; method in brief: as §2
NCI-H441 [14] = experiment: Anti-invasive activity against human NCI-H441 cells at 30 uM after 48 hrs by crystal violet staining based transwell assay; assay type: functional, cell-based; method in brief: as §3

IC50 ([1]; read-out: IC50) [µM] | SMILES | further results
9.56 | CNC(=S)NCCCC(=O)Nc1ccc(OCc2cccc(NC(=O)CSc3nc(C)cc(C)n3)c2)cc1 | –
300 | Cc1cc(C)nc(SCC(=O)Nc2cccc(COc3ccc(NC(=O)CCNC(=O)OC(C)(C)C)cc3)c2)n1 | –
89.3 | C/C=C/C(=O)Nc1ccc(OCc2cccc(NC(=O)CSc3nc(C)cc(C)n3)c2)cc1 | –
70.6 | Cc1cc(C)nc(SCC(=O)Nc2cccc(COc3ccc(NC(=O)CCCN)cc3)c2)n1 | –
25.9 | Cc1cc(C)nc(SCC(=O)Nc2cccc(COc3ccccc3)c2)n1 | IC50 ([1]; read-out: pIC50 (converted)): 26.3 µM
> 300 | Cn1cc(C(=O)Nc2ccc(OCc3cccc(NC(=O)CSc4nnc5ccccn45)c3)cc2)cn1 | –
110 | CCOCC(=O)Nc1ccc(OCc2cccc(NC(=O)CSc3nc(C)cc(C)n3)c2)cc1 | –
142 | CC(C)n1cnc(SCC(=O)Nc2cccc(COc3ccc(NC(=O)c4cccs4)cc3)c2)n1 | –
1.32 | Cc1cc(C)nc(SCC(=O)Nc2cccc(COc3ccc(NC(=O)C4CCOCC4)cc3)c2)n1 | –
76.1 | Cc1cc(C)nc(SCC(=O)Nc2cccc(COc3ccc(NC(=O)C4CCCN4C(=O)OC(C)(C)C)cc3)c2)n1 (centres undefined) | –
175 | Cc1cc(C)nc(SCC(=O)Nc2cccc(COc3ccc(NC(=O)CCCN[C@@H]4CCCC[C@H]4O)cc3)c2)n1 | –
0.815 | Cc1cc(C)nc(SCC(=O)Nc2cccc(COc3ccc(NC(=O)c4cnn(C)c4)cc3)c2)n1 | inhibition [2]: Dose-dependent effect; IC50 (NCI-H441 [3]): 3.93 µM; Activity (NCI-H441 [4]): Active; Activity (NCI-H441 [5]): Active; Activity (NCI-H441 [6]): 87.8%; Activity (NCI-H441 [7]): 2.69%; Activity (NCI-H441 [8]): 7.22%; Activity (NCI-H441 [9]): 2.26%; Activity (NCI-H441 [10]): Active; Activity (NCI-H441 [11]): Dose-dependent effect
> 300 | COc1cccc(SCC(=O)Nc2cccc(COc3ccc(NC(=O)c4cccs4)cc3)c2)c1 | –
3.1 | Cc1cc(C)nc(SCC(=O)Nc2cccc(COc3ccc(NC(=O)c4ccco4)cc3)c2)n1 | –
> 300 | Cc1cc(C)nc(SCC(=O)Nc2cccc(COc3ccc(NC(=O)CCCNC(=O)OC(C)(C)C)cc3)c2)n1 | –
41.3 | Cc1cc(C)nc(SCC(=O)Nc2cccc(COc3ccc(NC(=O)C4CCCN4)cc3)c2)n1 (centres undefined) | –
93.7 | Cc1cc(C)nc(SCC(=O)Nc2cccc(COc3cccc(NC(=O)c4cnn(C)c4)c3)c2)n1 | IC50 (NCI-H441 [3]): > 100 µM; Activity (NCI-H441 [12]): inactive; Activity (NCI-H441 [5]): inactive; Activity (NCI-H441 [6]): 87.8%; Activity (NCI-H441 [7]): 2.61%; Activity (NCI-H441 [8]): 7.39%; Activity (NCI-H441 [9]): 2.21%; Activity (NCI-H441 [13]): inactive; Activity (NCI-H441 [14]): inactive
29.4 | Cc1cc(C)nc(SCC(=O)Nc2cccc(COc3ccc(NC(=O)c4ccccn4)cc3)c2)n1 | –
> 300 | Cc1cc(C)nc(SCC(=O)Nc2cccc(COc3cccc(NC(=O)c4ccccn4)c3)c2)n1 | –
169 | Cc1cc(C)nc(SCC(=O)Nc2cccc(COc3cccc(NC(=O)C4CCOCC4)c3)c2)n1 | –

IC50 ([1]; read-out: IC50) [µM] | SMILES | further results
15.2 | Cc1cc(C)nc(SCC(=O)Nc2cccc(COc3cccc(NC(=O)C4CCCN4C(=O)OC(C)(C)C)c3)c2)n1 (centres undefined) | –
> 300 | Cc1cc(C)cc(OCC(=O)Nc2cccc(COc3ccc(NC(=O)c4cccs4)cc3)c2)c1 | –
100 | Cc1cc(C)nc(SCC(=O)Nc2cccc(COc3ccc(NC(=O)OC(C)(C)C)cc3)c2)n1 | –
44.5 | Cn1nnnc1SCC(=O)Nc1cccc(COc2ccc(NC(=O)c3cccs3)cc2)c1 | –
> 300 | O=C(CSc1nc[nH]n1)Nc1cccc(COc2ccc(NC(=O)c3cccs3)cc2)c1 | –
123 | Cc1cc(C)nc(SCC(=O)Nc2cccc(COc3cccc(NC(=O)c4ccco4)c3)c2)n1 | –
> 300 | O=C(CSc1nnc2ccccn12)Nc1cccc(COc2ccc(NC(=O)c3cccs3)cc2)c1 | –
> 300 | O=C(COc1cccc2ccccc12)Nc1cccc(COc2ccc(NC(=O)c3cccs3)cc2)c1 | –
300 | Cc1cc(C)nc(SCC(=O)Nc2cccc(COc3ccc(NC(=O)CCN)cc3)c2)n1 | –
> 300 | Cc1cc(C)nc(SCC(=O)Nc2cccc(COc3ccc(NC(=O)CCN[C@@H]4CCCC[C@H]4O)cc3)c2)n1 | –
3.41 | Cc1cc(C)nc(SCC(=O)Nc2cccc(COc3ccc(NC(=O)c4cccs4)cc3)c2)n1 | –
128 | Cc1cc(C)nc(SCC(=O)Nc2cccc(COc3cccc(NC(=O)c4cccs4)c3)c2)n1 | –
142 | Cc1cc(C)nc(SCC(=O)Nc2cccc(COc3cccc(NC(=O)C4CCCN4)c3)c2)n1 (centres undefined) | –
11.7 | CNC(=S)NCCC(=O)Nc1ccc(OCc2cccc(NC(=O)CSc3nc(C)cc(C)n3)c2)cc1 | –
> 300 | Cn1cc(C(=O)Nc2ccc(OCc3cccc(NC(=O)COc4cccc5ccccc45)c3)cc2)cn1 | –
> 300 | Cc1cc(C)nc(SCC(=O)Nc2cccc(COc3ccc(NC(=O)CNC(=O)OCc4ccccc4)cc3)c2)n1 | –
> 300 | Cc1cccc(SCC(=O)Nc2cccc(COc3ccc(NC(=O)c4cccs4)cc3)c2)c1 | –
270 | CC(C)n1ncnc1SCC(=O)Nc1cccc(COc2ccc(NC(=O)c3cccs3)cc2)c1 | –
> 300 | CC(=O)NCC(=O)Nc1ccc(OCc2cccc(NC(=O)CSc3nc(C)cc(C)n3)c2)cc1 | –
